Measured values from ChEMBL document CHEMBL1139922, “Discovery and structure-activity relationship studies of indole derivatives as liver X receptor (LXR) agonists” (Bioorg Med Chem Lett, 2007).

Key:
[1] = target: T1, Oxysterols receptor LXR-beta (Homo sapiens, UniProt P55055); experiment: Agonist activity at LXRbeta LBD by HTRF cofactor peptide recruitment assay; format: functional
T1 sequence (P55055 whole entry): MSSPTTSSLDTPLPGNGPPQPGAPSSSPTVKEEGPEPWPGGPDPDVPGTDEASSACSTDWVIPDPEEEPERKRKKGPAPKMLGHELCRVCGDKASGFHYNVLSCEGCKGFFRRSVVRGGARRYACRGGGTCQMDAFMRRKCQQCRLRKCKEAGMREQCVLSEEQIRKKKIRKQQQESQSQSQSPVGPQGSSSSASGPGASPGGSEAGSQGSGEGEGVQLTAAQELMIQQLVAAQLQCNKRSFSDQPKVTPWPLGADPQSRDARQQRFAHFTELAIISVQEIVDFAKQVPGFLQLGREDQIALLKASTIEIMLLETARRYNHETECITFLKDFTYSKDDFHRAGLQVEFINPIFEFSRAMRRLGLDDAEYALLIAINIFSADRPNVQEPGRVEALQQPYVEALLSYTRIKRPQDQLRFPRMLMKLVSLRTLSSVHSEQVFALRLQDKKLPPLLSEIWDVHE

HepG2 = experiment: Ratio of induction of lipogenesis in HepG2 cells at 10 uM to control after 24 hrs; format: functional, Homo sapiens
THP-1 [2] = experiment: Ratio of induction of ABCA1 gene expression in THP1 cells at 10 uM to control; format: functional, Homo sapiens
THP-1 [3] = experiment: Induction of cholesterol efflux in THP1 cells after 18 hrs; format: functional, cell-based; conditions: Homo sapiens, THP-1, 18 h
[4] = target: T2, Oxysterols receptor LXR-alpha (Homo sapiens, UniProt Q13133); experiment: Agonist activity at LXRalpha LBD by HTRF cofactor peptide recruitment assay; format: functional
T2 sequence (Q13133 whole entry): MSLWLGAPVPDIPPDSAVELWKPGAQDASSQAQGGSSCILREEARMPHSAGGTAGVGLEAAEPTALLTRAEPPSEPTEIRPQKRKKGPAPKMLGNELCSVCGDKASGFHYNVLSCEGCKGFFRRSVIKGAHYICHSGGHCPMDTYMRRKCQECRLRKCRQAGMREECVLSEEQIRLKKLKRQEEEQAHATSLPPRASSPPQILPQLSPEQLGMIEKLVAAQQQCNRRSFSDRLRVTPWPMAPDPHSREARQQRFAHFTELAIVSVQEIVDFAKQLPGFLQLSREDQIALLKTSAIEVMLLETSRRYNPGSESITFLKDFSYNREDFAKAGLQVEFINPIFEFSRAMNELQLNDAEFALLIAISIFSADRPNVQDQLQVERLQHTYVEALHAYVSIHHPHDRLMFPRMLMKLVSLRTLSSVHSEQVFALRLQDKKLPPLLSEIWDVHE

HepG2 (Homo sapiens) = experiment: Ratio of induction of SREBP1c gene expression in HepG2 cells at 10 uM to control
THP-1 [5] = experiment: Ratio of induction of cholesterol efflux in THP1 cells at 10 uM to control after 18 hrs; format: functional, Homo sapiens
[6] = target: T1, Oxysterols receptor LXR-beta; experiment: Activation of LXRbeta co-transfected in COS7 cells with RXRalpha by reporter transactivation assay; format: functional, cell-based, COS-7
Method in brief: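 Cells exposed to vehicle or compound for 16 h; LXR reporter activation read as luciferase activity in cell lysate. EC50 derived from means of quadruplicate samples, single experiment.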

CC(C)(C)OC(=O)n1c(-c2ccc3c(c2)CC(NS(=O)(=O)c2c(F)cccc2F)C3)cc2ccccc21 (centres undefined)
EC50 [1]: 90 nM
Ratio (HepG2): 3.2
Ratio (THP-1 [2]): 7.5
EC50 (THP-1 [3]): 210 nM
EC50 [4]: 570 nM
Ratio (HepG2 (Homo sapiens)): 3
Ratio (THP-1 [5]): 1.7
EC50 [6]: 52 nM

CC(C)(C)OC(=O)n1c(-c2ccc3c(c2)CC(NS(=O)(=O)c2cccs2)C3)cc2ccccc21 (centres undefined)
EC50 [1]: 110 nM
Ratio (HepG2): 1.7
Ratio (THP-1 [2]): 7.3
EC50 (THP-1 [3]): 570 nM
EC50 [4]: 540 nM
Ratio (HepG2 (Homo sapiens)): 2.9
Ratio (THP-1 [5]): 1.5
EC50 [6]: 363 nM

CC(C)(C)OC(=O)n1c(-c2ccc3c(c2)CC(NS(=O)(=O)c2ccc(F)cc2)C3)cc2ccccc21 (centres undefined)
EC50 [1]: 460 nM
Ratio (HepG2): 2
Ratio (THP-1 [2]): 11.4
EC50 (THP-1 [3]): 570 nM
EC50 [4]: 4300 nM
Ratio (HepG2 (Homo sapiens)): 2
Ratio (THP-1 [5]): 1.7
EC50 [6]: 120 nM
